The text below walks through data of ChEMBL document CHEMBL1135686, “Binding model for nonpeptide antagonists of alpha(v)beta(3) integrin” (J Med Chem, 2002).

pIC50: −log10 of the molar value.

A word on the pIC50: it is the IC50 on a negative log10 scale, so that one unit is a factor of ten.

This assay deals with Integrin alpha-V/beta-3 (Homo sapiens, UniProt P05106+P06756). The assay is described as follows: Inhibition of Vitronectin receptor, integrin alphaV-beta3 expressed in HEK 293 cells. Type of assay: cell-based, HEK293. Summed up:
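Human recombinant αvβ3 was purified from HEK 293 cells overexpressing it, following a placental αvβ3 purification method, and captured on lyophilized wheat germ agglutinin SPA beads. Values are reported as IC50.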

Integrin alpha-V/beta-3, sequence (P05106 27-788 limits assumed): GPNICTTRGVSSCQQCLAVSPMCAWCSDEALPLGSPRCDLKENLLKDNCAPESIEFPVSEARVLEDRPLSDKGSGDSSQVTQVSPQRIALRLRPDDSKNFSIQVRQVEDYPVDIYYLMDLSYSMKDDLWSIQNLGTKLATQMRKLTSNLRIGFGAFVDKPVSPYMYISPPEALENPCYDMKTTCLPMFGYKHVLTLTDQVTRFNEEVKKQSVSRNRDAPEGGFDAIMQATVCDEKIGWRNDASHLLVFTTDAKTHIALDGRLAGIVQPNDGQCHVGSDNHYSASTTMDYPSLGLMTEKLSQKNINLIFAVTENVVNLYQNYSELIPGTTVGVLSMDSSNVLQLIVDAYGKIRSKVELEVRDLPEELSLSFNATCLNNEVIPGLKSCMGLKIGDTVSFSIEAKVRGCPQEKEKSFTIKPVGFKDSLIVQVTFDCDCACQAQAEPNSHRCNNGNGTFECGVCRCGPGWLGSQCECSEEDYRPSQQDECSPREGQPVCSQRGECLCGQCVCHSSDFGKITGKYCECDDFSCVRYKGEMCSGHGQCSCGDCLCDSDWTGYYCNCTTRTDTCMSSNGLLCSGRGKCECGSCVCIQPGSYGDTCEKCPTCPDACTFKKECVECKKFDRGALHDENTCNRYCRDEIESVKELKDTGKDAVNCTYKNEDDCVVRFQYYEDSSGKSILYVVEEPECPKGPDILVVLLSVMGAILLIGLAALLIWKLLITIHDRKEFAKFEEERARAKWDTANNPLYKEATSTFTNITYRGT
Integrin alpha-V/beta-3, sequence (P06756 31-889 limits assumed): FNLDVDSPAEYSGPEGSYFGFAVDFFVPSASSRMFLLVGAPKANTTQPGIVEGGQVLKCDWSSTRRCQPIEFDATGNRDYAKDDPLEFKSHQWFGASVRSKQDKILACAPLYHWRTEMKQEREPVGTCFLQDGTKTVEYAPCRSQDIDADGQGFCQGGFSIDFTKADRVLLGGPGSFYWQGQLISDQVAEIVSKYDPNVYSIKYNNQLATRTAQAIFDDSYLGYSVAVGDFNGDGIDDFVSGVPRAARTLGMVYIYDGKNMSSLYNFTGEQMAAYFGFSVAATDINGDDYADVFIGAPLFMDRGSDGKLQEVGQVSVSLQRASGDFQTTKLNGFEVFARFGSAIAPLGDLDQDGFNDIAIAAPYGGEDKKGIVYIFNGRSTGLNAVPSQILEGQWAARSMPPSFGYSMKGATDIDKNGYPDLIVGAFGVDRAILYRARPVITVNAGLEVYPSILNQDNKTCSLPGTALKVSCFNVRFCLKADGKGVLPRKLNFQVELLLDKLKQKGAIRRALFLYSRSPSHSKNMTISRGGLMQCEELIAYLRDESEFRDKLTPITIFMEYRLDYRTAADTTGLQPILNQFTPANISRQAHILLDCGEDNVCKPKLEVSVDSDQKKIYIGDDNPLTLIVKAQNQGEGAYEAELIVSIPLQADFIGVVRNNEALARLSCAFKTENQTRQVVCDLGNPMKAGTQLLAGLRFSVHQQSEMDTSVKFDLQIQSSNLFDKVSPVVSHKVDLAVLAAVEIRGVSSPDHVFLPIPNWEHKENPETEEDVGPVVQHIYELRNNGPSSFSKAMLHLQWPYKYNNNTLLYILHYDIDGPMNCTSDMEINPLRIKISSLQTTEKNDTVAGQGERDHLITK
Integrin alpha-V/beta-3, sequence (P06756 891-1048 limits assumed): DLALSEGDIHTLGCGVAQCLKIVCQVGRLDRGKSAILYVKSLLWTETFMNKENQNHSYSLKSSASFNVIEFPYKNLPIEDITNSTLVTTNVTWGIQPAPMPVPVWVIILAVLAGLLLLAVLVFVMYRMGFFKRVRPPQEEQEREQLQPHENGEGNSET

With `CNc1cccc(CCOc2ccc3c(c2)CN(CC(F)(F)F)C(=O)[C@H](CC(=O)O)C3)n1`, the pIC50 is 9.82.
Consider `O=C(O)C[C@H](NC(=O)CNC(=O)CCCc1ccc2c(n1)NCCC2)c1cccnc1`, for which the pIC50 was 8.06.
To `O=C(NC[C@H](NS(=O)(=O)c1ccccc1)C(=O)O)c1ccc(OCCC2CCNCC2)cc1` belongs less than 6.00.
`O=C(O)C[C@H](NC(=O)CN1CCC(CCc2ccc3c(n2)NCCC3)C1=O)c1cccnc1` (stereo not given in full) gave a pIC50 of 9.46.
Regarding `O=C(O)C[C@H](NC(=O)CN1CCC(CCc2ccc3c(n2)NCCC3)C1=O)c1cnc2ccccc2c1` (stereo not given in full), the pIC50 was 10.40.
